These results are taken from ChEMBL document CHEMBL1145814, “Antiretroviral activity of semisynthetic derivatives of glycopeptide antibiotics” (J Med Chem, 2003).

Broadly, the IC50 is the midpoint of a concentration-inhibition curve. Higher therefore signals lower potency. Broadly, the EC50 is the concentration at which the effect is half-maximal. A low value points to a more potent agent.

For one experiment, the system named is MOLT-4. As to the kind of experiment: Inhibitory concentration of compound against proliferation of human T-lymphocytic cells MOLT-4/C8 was determined. It counts as functional, cell-based. The gist of the method:
(§1)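 (5–7.5) × 10^4 cells per well were incubated with test compound at 37 °C in a humidified CO2 atmosphere. L1210 murine leukemia cells grew for 48 h, and CEM and Molt4/clone 8 human lymphocytes grew for 72 h. Cells were then counted with a Coulter counter. IC50 is the concentration inhibiting proliferation by 50%.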

A further experiment concerns CCRF-CEM. As to the kind of experiment: Inhibitory concentration against proliferation of human T-lymphocytic (CEM) cells. In kind it is functional, cell-based. As to conditions: Homo sapiens, CCRF-CEM. The essentials: as §1
Another experiment relates to L1210. As to the kind of experiment: Inhibitory concentration of compound against proliferation of murine lukemia cells L1210 was determined. In kind it is functional, cell-based. As to conditions: Mus musculus. The essentials: as §1
For experiment [1], the species on record is Mus musculus. As to the kind of experiment: Effective concentration of compound required to protect C3H/3T3 embryo murine fibroblasts against the MSV induced transformation. Particulars: Mus musculus, C3H/3T3. In kind it is functional, organism-based. The gist of the method: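 Monolayer murine embryo fibroblast C3H/3T3 cultures were infected with Moloney murine sarcoma virus at 75 focus-forming units and cultured with test compound. Transformation was examined microscopically on day 6 postinfection. EC50 is the concentration protecting cells against MSV-induced transformation by 50%.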

For experiment [2], the species on record is Mus musculus. As to the kind of experiment: Minimal inhibitory concentration required to cause a microscopic detectable alteration of C3H/3T3 embryo murine fibroblast cell morphology. It counts as functional. The essentials: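 Uninfected C3H/3T3 murine embryo fibroblast cultures were exposed to test compound and checked microscopically for changes in cell morphology. The MIC is the concentration causing a microscopically detectable alteration of morphology.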

Experiment [3] concerns Human immunodeficiency virus 1. As to the kind of experiment: Effective concentration of compound required to protect human T-lymphocytic cells against the cytopathogenicity of HIV-1. In kind it is functional, organism-based. Particulars: Human immunodeficiency virus 1. (Damage to the host cells serves as the signal in cytopathic effect assays.)
In experiment [4] the test system is Human immunodeficiency virus 2. As to the kind of experiment: Concentration required to protect human T-lymphocytic cells against the cytopathogenicity of HIV-2. It counts as functional, organism-based. Particulars: Human immunodeficiency virus 2.

On to `CN[C@H](CC(C)C)C(=O)N[C@H]1C(=O)N[C@@H](CC(N)=O)C(=O)N[C@H]2C(=O)N[C@H]3C(=O)N[C@H](C(=O)N[C@H](C(=O)O)c4cc(O)cc(O)c4-c4cc3ccc4O)[C@H](O[C@H]3C[C@](C)(N)[C@@H](O)[C@H](C)O3)c3ccc(cc3)Oc3cc2cc(c3O[C@@H]2O[C@H](CO)[C@@H](O)[C@H](O)[C@H]2O[C@H]2C[C@](C)(N)[C@@H](O)[C@H](C)O2)Oc2ccc(cc2Cl)[C@H]1O`, for which the IC50 in the experiment with MOLT-4, with CCRF-CEM and with L1210 was greater than 500 µM throughout. Moreover, the concentration for a half-maximal effect (EC50) in the experiment filed under Mus musculus [1] is greater than 100 µM; in experiment [3], greater than 250 µM; in experiment [4], greater than 250 µM. The same compound yielded an MIC in the experiment filed under Mus musculus [2] greater than 100 µM.
Consider `CNC(=O)[C@@H]1NC(=O)C2NC(=O)C(NC(=O)C3NC(=O)C(CC(N)=O)NC(=O)C(NC(=O)C(CC(C)C)NC)C(O)c4ccc(c(Cl)c4)Oc4cc3cc(c4O)Oc3ccc(cc3)C2O)c2ccc(O)c(c2)-c2c1cc(O)c(CN1CCN(Cc3ccc(-c4ccccc4)cc3)CC1)c2O` (stereo partly drawn), for which the half-maximal inhibitory concentration (IC50) in the experiment on MOLT-4, with CCRF-CEM and in the experiment with L1210 was greater than 100 µM each time. Moreover, the EC50 was 12 µM in the experiment filed under Mus musculus [1], 4 µM in experiment [3] and 5.5 µM in experiment [4]. In the experiment listed under Mus musculus [2], the MIC was greater than 100 µM.
As for `O=CC(=O)c1[nH]c2ccccc2c1NC1C(=O)NC2Cc3ccc(c(Cl)c3)Oc3cc4cc(c3O)Oc3ccc(cc3Cl)C(O)C3NC(=O)C(NC(=O)C4NC(=O)C(NC2=O)c2cc(O)cc(c2)Oc2cc1ccc2O)c1ccc(O)c(c1)-c1c(O)cc(O)cc1[C@H](C(=O)O)NC3=O` (stereo partly drawn), the half-inhibitory concentration (IC50) in the experiment with MOLT-4 is 108 µM; with CCRF-CEM, 108 µM; with L1210 it was 192 µM. The concentration for a half-maximal effect (EC50) in the experiment listed under Mus musculus [1] stood at 4.4 µM; in experiment [3], 10 µM; in experiment [4], 15 µM. The MIC in the experiment listed under Mus musculus [2] was greater than 100 µM.
Turning to `CN[C@H](CC(C)C)C(=O)N[C@H]1C(=O)N[C@@H](CC(N)=O)C(=O)N[C@H]2C(=O)N[C@H]3C(=O)N[C@H](C(=O)N[C@H](C(=O)O)c4cc(O)c(CNCc5ccc(-c6ccc(Cl)cc6)cc5)c(O)c4-c4cc3ccc4O)[C@H](O[C@H]3C[C@](C)(N)[C@@H](O)[C@H](C)O3)c3ccc(cc3)Oc3cc2cc(c3O[C@@H]2O[C@H](CO)[C@@H](O)[C@H](O)[C@H]2O[C@H]2C[C@](C)(N)[C@@H](O)[C@H](C)O2)Oc2ccc(cc2Cl)[C@H]1O`, the concentration for half-maximal inhibition (IC50) with MOLT-4 is 72 µM; with CCRF-CEM it was 106 µM; with L1210, 136 µM. Further, the EC50 in the experiment listed under Mus musculus [1] was greater than 4 µM; in experiment [3] it was 22 µM; in experiment [4], greater than 50 µM. Besides, the MIC in the experiment listed under Mus musculus [2] is greater than 20 µM.
Consider `CCCCCCCCCCNC(=O)[C@H]1NC(=O)[C@H]2NC(=O)[C@H](NC(=O)[C@@H]3NC(=O)[C@H](CC(N)=O)NC(=O)[C@H](NC(=O)[C@@H](CC(C)C)NC)[C@H](O)c4ccc(c(Cl)c4)Oc4cc3cc(c4O[C@@H]3O[C@H](CO)[C@@H](O)[C@H](O)[C@H]3O[C@H]3C[C@](C)(N)[C@@H](O)[C@H](C)O3)Oc3ccc(cc3)[C@H]2O[C@H]2C[C@](C)(N)[C@@H](O)[C@H](C)O2)c2ccc(O)c(c2)-c2c(O)cc(O)cc21`, for which the half-maximal inhibitory concentration (IC50) worked out at 21 µM in the experiment on MOLT-4, 9.4 µM in the experiment with CCRF-CEM and 29 µM in the experiment on L1210. The EC50 in experiment [3] and in experiment [4] was greater than 10 µM each time.
As for `CCCCCCCCCCNCc1c(O)cc2c(c1O)-c1cc(ccc1O)C1NC(=O)C3NC(=O)C4NC(=O)C(Cc5ccc(c(Cl)c5)Oc5cc3cc(c5O)Oc3ccc(cc3Cl)C(O)C(NC1=O)C(=O)N[C@H]2C(=O)NCCCN(C)C)NC(=O)C(N)c1ccc(O)c(c1)Oc1cc(O)cc4c1` (stereo partly drawn), the IC50 is greater than 100 µM with MOLT-4, greater than 100 µM in the experiment on CCRF-CEM and 48 µM in the experiment on L1210. In addition, the concentration giving a half-maximal response (EC50) in experiment [3] was 1.4 µM; in experiment [4], 6.1 µM.
`CNC(=O)[C@H]1NC(=O)[C@H]2NC(=O)[C@H](NC(=O)[C@@H]3NC(=O)[C@H](CC(N)=O)NC(=O)[C@H](NC(=O)[C@@H](CC(C)C)NC)[C@H](O)c4ccc(c(Cl)c4)Oc4cc3cc(c4O[C@@H]3O[C@H](CO)[C@@H](O)[C@H](O)[C@H]3O[C@H]3C[C@](C)(N)[C@@H](O)[C@H](C)O3)Oc3ccc(cc3)[C@H]2O[C@H]2C[C@](C)(N)[C@@H](O)[C@H](C)O2)c2ccc(O)c(c2)-c2c(O)cc(O)cc21`: the concentration for half-maximal inhibition (IC50) with MOLT-4, with CCRF-CEM and with L1210 was greater than 500 µM each time. The 50% effective concentration (EC50) in experiment [3] and in experiment [4] was greater than 250 µM in each case.
For the compound `COC(=O)[C@@H]1NC(=O)C2NC(=O)C(NC(=O)C(N)c3cc(Oc4ccc(CC(NC(=O)OCc5ccccc5)C(=O)O)cc4Cl)c(O)c(c3)Oc3ccc(cc3Cl)C2O)c2ccc(O)c(c2)-c2c(O)cc(O)cc21` (stereo partly drawn), the IC50 in the experiment on MOLT-4, with CCRF-CEM and in the experiment with L1210 was greater than 500 µM in each case. The EC50 came out at 25 µM in experiment [3] and 85 µM in experiment [4].
In the experiment with CCRF-CEM, `CNC(=O)[C@@H]1NC(=O)C2NC(=O)C(NC(=O)C3NC(=O)C4NC(=O)C(Cc5ccc(c(Cl)c5)Oc5cc3cc(c5O)Oc3ccc(cc3Cl)C2O)NC(=O)C(NC(=O)OC(C)(C)C)c2ccc(O)c(c2)Oc2cc(O)cc4c2)c2ccc(O)c(c2)-c2c(O)cc(O)cc21` (stereo partly drawn) gave an IC50 of 229 µM. Besides, the EC50 in the experiment filed under Mus musculus [1] was 11 µM; in experiment [3], 13 µM; in experiment [4], 17 µM. This compound also had an MIC in the experiment listed under Mus musculus [2] greater than 100 µM.
Turning to `CCCCc1ccc(CNC2C(Oc3c4cc5cc3Oc3ccc(cc3Cl)C(O)C3NC(=O)C(NC(=O)C5NC(=O)C5NC(=O)C(Cc6ccc(cc6)O4)NC(=O)C(NC)c4ccc(O)c(c4)Oc4cc(O)c(Cl)c5c4)c4ccc(O)c(c4)-c4c(cc(O)c(CN5CCN(Cc6ccc(-c7ccccc7)cc6)CC5)c4O)[C@H](C(=O)O)NC3=O)OC(C(=O)O)C(O)C2O)cc1` (stereo partly drawn), in the experiment with CCRF-CEM, the 50% inhibitory concentration (IC50) came out at 81 µM. The results for the half-maximal effective concentration (EC50) (in the experiment filed under Mus musculus [1]; in experiment [3]; in experiment [4]) were 6.9 µM, 3.5 µM and 22 µM, respectively. The MIC in the experiment filed under Mus musculus [2] is greater than 20 µM.
With `CCCCCCCCCCNCc1c(O)cc2c(c1O)-c1cc(ccc1O)[C@H]1NC(=O)[C@@H]3NC(=O)[C@H](CC(N)=O)NC(=O)[C@H](NC(=O)[C@@H](CC(C)C)NC)[C@H](O)c4ccc(c(Cl)c4)Oc4cc3cc(c4O[C@@H]3O[C@H](CO)[C@@H](O)[C@H](O)[C@H]3O[C@H]3C[C@](C)(N)[C@@H](O)[C@H](C)O3)Oc3ccc(cc3)[C@@H](O[C@H]3C[C@](C)(N)[C@@H](O)[C@H](C)O3)[C@H](NC1=O)C(=O)N[C@@H]2C(=O)O`, the IC50 worked out at 27 µM in the experiment on MOLT-4, 24 µM in the experiment on CCRF-CEM and 19 µM in the experiment on L1210. Besides, the concentration for a half-maximal effect (EC50) in experiment [3] and in experiment [4] was greater than 20 µM throughout.
In the case of `O=C(NC1C(=O)NC2Cc3ccc(c(Cl)c3)Oc3cc4cc(c3O)Oc3ccc(cc3Cl)C(O)C3NC(=O)C(NC(=O)C4NC(=O)C(NC2=O)c2cc(O)cc(c2)Oc2cc1ccc2O)c1ccc(O)c(c1)-c1c(O)cc(O)cc1[C@H](C(=O)O)NC3=O)OCc1ccccc1` (stereo partly drawn), the IC50 in the experiment on CCRF-CEM was greater than 250 µM. Also, the EC50 in the experiment listed under Mus musculus [1] came to 11 µM; in experiment [3], 12 µM; in experiment [4] it was 8 µM. Also, the MIC in the experiment listed under Mus musculus [2] was greater than 100 µM.
